From ChEMBL document CHEMBL1144541, “Antinociceptive and antiinflammatory activities and QSAR studies on 2-substituted-4,5-diphenyl-1H-imidazoles” (2007)

Tests used:
Type in all cases: functional
Mus musculus [1] = assay: Antinociceptive activity in ip dosed Swiss albino mouse assessed as latency time by hot plate method
In short: (§1)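 Swiss albino mice (20–25 g) were housed 7 days at 30 ± 1 °C before testing, in groups of six. Compounds were given ip at 9.5–12.58 mg/kg as a 0.2% Tween suspension. Mice were placed on a 55 ± 0.5 °C hot plate before dosing and at 15, 30, 60 and 120 min after dosing, with a 15 s cut-off. Significance was assessed by Student's t test.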

Mus musculus [2] = assay: Antinociceptive activity in ip dosed Swiss albino mouse assessed as latency time after 15 mins by hot plate method; in short: as §1
Mus musculus [3] = assay: Antinociceptive activity in ip dosed Swiss albino mouse assessed as latency time after 30 mins by hot plate method; in short: as §1
Mus musculus [4] = assay: Antinociceptive activity in ip dosed Swiss albino mouse assessed as latency time after 60 mins by hot plate method; in short: as §1
Mus musculus [5] = assay: Antinociceptive activity in ip dosed Swiss albino mouse assessed as latency time after 120 mins by hot plate method; in short: as §1
Mus musculus [6] = assay: Antinociceptive activity in ip dosed Swiss albino mouse assessed as latency time by tail flick method
In short: (§2)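 Swiss albino mice (20–25 g) received compounds ip at 9.5–12.58 mg/kg in 0.2% Tween suspension. Tail-flick latency to radiant heat was measured, with stimulus intensity set to give a 3–4 s baseline. Readings were taken just before injection and at 15, 30, 60 and 120 min after. Significance was assessed by Student's t test.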

Mus musculus [7] = assay: Antinociceptive activity in ip dosed Swiss albino mouse assessed as latency time after 15 mins by tail flick method; in short: as §2
Mus musculus [8] = assay: Antinociceptive activity in ip dosed Swiss albino mouse assessed as latency time after 30 mins by tail flick method; in short: as §2
Mus musculus [9] = assay: Antinociceptive activity in ip dosed Swiss albino mouse assessed as latency time after 60 mins by tail flick method; in short: as §2
Mus musculus [10] = assay: Antinociceptive activity in ip dosed Swiss albino mouse assessed as latency time after 120 mins by tail flick method; in short: as §2
Rattus norvegicus = assay: Antiinflammatory activity assessed as reduction of carrageenan-induced paw volume in intraperitoneally dosed Wistar rat after 3 hrs; set-up: scale not given: the % may be the effect or the level left
In short: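 Wistar rats of either sex (120–150 g) were dosed ip with compounds at 9.5–12.58 mg/kg in 0.2% Tween suspension. After 1 h, 0.05 ml of 1.0% w/v carrageenan in 0.9% NaCl was injected into the left hind paw. Paw volume was measured by mercury-displacement plethysmometry before injection and at 1, 2 and 3 h. Percent inhibition of the 3 h swelling was calculated.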

| SMILES | Activity (Mus musculus [1]) | Activity (Mus musculus [2]) | Activity (Mus musculus [3]) | Activity (Mus musculus [4]) | Activity (Mus musculus [5]) | Activity (Mus musculus [6]) | Activity (Mus musculus [7]) | Activity (Mus musculus [8]) | Activity (Mus musculus [9]) | Activity (Mus musculus [10]) | Activity (Rattus norvegicus) |
| --- | --- | --- | --- | --- | --- | --- | --- | --- | --- | --- | --- |
| C=CCc1nc(-c2ccccc2)c(-c2ccccc2)[nH]1 | 4.66 s | 5.08 s | 5.12 s | 5.33 s | 5.47 s | 3.98 s | 4.02 s | 4.23 s | 4.27 s | 4.29 s | 32.56% |
| Ic1ccc(-c2nc(-c3ccccc3)c(-c3ccccc3)[nH]2)cc1 | 4.45 s | 4.64 s | 5.33 s | 6.18 s | 6.18 s | 4.16 s | 4.26 s | 5.21 s | 5.89 s | 6.5 s | 27.91% |
| c1ccc(-c2nc[nH]c2-c2ccccc2)cc1 | 4.66 s | 4.83 s | 4.83 s | 5.05 s | 5.2 s | 3.9 s | 3.92 s | 4.01 s | 4.01 s | 4.02 s | 20.94% |
| COc1cccc(-c2nc(-c3ccccc3)c(-c3ccccc3)[nH]2)c1 | 4.67 s | 5.02 s | 6.15 s | 7.42 s | 8.79 s | 4.12 s | 4.12 s | 4.56 s | 6.75 s | 7.99 s | 37.21% |
| Fc1ccc(-c2nc(-c3ccccc3)c(-c3ccccc3)[nH]2)cc1 | 4.78 s | 4.93 s | 7.5 s | 9.33 s | 10.83 s | 4.55 s | 4.87 s | 7.14 s | 8.92 s | 10.67 s | 79.07% |
| O=[N+]([O-])c1cccc(-c2nc(-c3ccccc3)c(-c3ccccc3)[nH]2)c1 | 4.55 s | 4.56 s | 4.6 s | 4.62 s | 5.62 s | 4.09 s | 4.09 s | 4.36 s | 5.74 s | 5.82 s | 4.66% |
| CN(C)c1ccc(-c2nc(-c3ccccc3)c(-c3ccccc3)[nH]2)cc1 | 4.5 s | 4.76 s | 7.16 s | 8.33 s | 10.3 s | 4.26 s | 4.45 s | 6.32 s | 7.93 s | 10.18 s | 69.77% |
| Cc1nc(-c2ccccc2)c(-c2ccccc2)[nH]1 | 4.65 s | 5.1 s | 5.33 s | 5.47 s | 5.52 s | 4.12 s | 4.17 s | 4.28 s | 4.35 s | 4.35 s | 25.59% |
| O=[N+]([O-])c1ccc(-c2nc(-c3ccccc3)c(-c3ccccc3)[nH]2)cc1 | 4.37 s | 4.6 s | 4.66 s | 5.82 s | 5.83 s | 4.13 s | 4.14 s | 5.09 s | 5.12 s | 5.13 s | 25.59% |
| c1ccc(-c2nc(-c3ccccc3)c(-c3ccccc3)[nH]2)cc1 | 4.63 s | 4.58 s | 5.28 s | 6.07 s | 6.1 s | 4.13 s | 4.13 s | 4.67 s | 5.12 s | 5.78 s | 30.24% |
| Clc1ccc(-c2nc(-c3ccccc3)c(-c3ccccc3)[nH]2)cc1 | 4.66 s | 4.9 s | 7.43 s | 8.98 s | 10.35 s | 4.52 s | 4.67 s | 6.92 s | 8.37 s | 10.5 s | 81.4% |
| COc1ccccc1-c1nc(-c2ccccc2)c(-c2ccccc2)[nH]1 | 4.9 s | 4.94 s | 6.89 s | 8.65 s | 9.25 s | 4.21 s | 4.21 s | 5.98 s | 7.64 s | 9.23 s | 65.12% |
| Clc1cccc(-c2nc(-c3ccccc3)c(-c3ccccc3)[nH]2)c1 | 4.68 s | 5.14 s | 6.18 s | 7.78 s | 8.91 s | 4.12 s | 4.12 s | 4.98 s | 6.89 s | 8.18 s | 55.82% |
| Nc1ccc(-c2nc(-c3ccccc3)c(-c3ccccc3)[nH]2)cc1 | 4.48 s | 4.69 s | 7.01 s | 8.25 s | 10.08 s | 4.22 s | 4.27 s | 6.18 s | 7.77 s | 10.05 s | 81.4% |
| Oc1ccccc1-c1nc(-c2ccccc2)c(-c2ccccc2)[nH]1 | 4.89 s | 4.93 s | 6.32 s | 8.59 s | 9.16 s | 4.2 s | 4.18 s | 5.82 s | 7.53 s | 9.12 s | 60.47% |
| Oc1ccc(-c2nc(-c3ccccc3)c(-c3ccccc3)[nH]2)cc1 | 4.55 s | 4.81 s | 7.21 s | 8.63 s | 10.33 s | 4.4 s | 4.48 s | 6.79 s | 8.18 s | 10.33 s | 83.73% |
| Cc1ccc(-c2nc(-c3ccccc3)c(-c3ccccc3)[nH]2)cc1 | 4.35 s | 4.5 s | 4.62 s | 4.83 s | 4.82 s | 4.14 s | 4.14 s | 4.82 s | 4.82 s | 4.89 s | 11.63% |
| Cc1cccc(-c2nc(-c3ccccc3)c(-c3ccccc3)[nH]2)c1 | 4.56 s | 4.6 s | 4.63 s | 4.67 s | 5.72 s | 4.1 s | 4.1 s | 4.48 s | 5.89 s | 5.93 s | 9.31% |
| Cc1ccccc1-c1nc(-c2ccccc2)c(-c2ccccc2)[nH]1 | 4.5 s | 4.55 s | 4.67 s | 4.79 s | 5.79 s | 4.11 s | 4.12 s | 4.52 s | 4.98 s | 5.52 s | 18.61% |
| COc1cc(-c2nc(-c3ccccc3)c(-c3ccccc3)[nH]2)ccc1O | 4.68 s | 5.23 s | 6.2 s | 7.92 s | 8.99 s | 4.16 s | 4.12 s | 5.57 s | 7.18 s | 8.34 s | 58.14% |
| Brc1ccc(-c2nc(-c3ccccc3)c(-c3ccccc3)[nH]2)cc1 | 4.45 s | 4.65 s | 6.37 s | 6.38 s | 6.38 s | 4.2 s | 4.45 s | 5.33 s | 6.5 s | 6.83 s | 74.42% |
